From ChEMBL document CHEMBL1130136, “Novel biological response modifiers: phthalimides with tumor necrosis factor-alpha production-regulating activity” (J Med Chem, 1997)
In brackets after ≈: the same amount, converted by molar mass.

Tests used:
WI-38 [1] = assay: In vitro cytotoxicity against human embryonic lung fibroblast WI-38 cells.; type: functional, cell-based
Method in brief: (§1)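 WI-38 human embryonic lung fibroblasts (5 × 10³ cells/well) in RPMI1640 + 10% FCS were exposed to graded concentrations of compound for 48 h at 37 °C. Viability was read by WST-1 with 1-methoxy PMS (2 h, 37 °C; absorbance at 450 nm). IC50 was reported in μg/mL, with the μM equivalent in parentheses.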

HL-60 [2] = assay: Tumor necrosis factor-alpha production in human leukemia cell line (HL-60) stimulated with 10 nM 12-O-tetradecanoylphorbol 13-acetate (TPA) at 30 uMolar.; type: functional
Method in brief: (§2)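 HL-60 cells at 5 × 10⁵/mL in RPMI1640 + 10% FBS were co-treated with 30 μM test compound and either 10 nM TPA or 50 nM OA for 16 h at 37 °C. Culture-medium TNF-α was measured by ELISA and expressed as % of inducer-alone control. Cell counts were taken at harvest. Assays were run in duplicate or triplicate (mean taken), at least three times.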

HL-60 [3] = assay: Tumor necrosis factor-alpha production in human leukemia cell line (HL-60) stimulated with 50 nM okadaic acid (OA), at 30 uMolar.; type: functional; method in brief: as §2
HL-60 [4] = assay: Amount of tumor necrosis factor-alpha produced by human leukemia cell line (HL-60) stimulated with 10 nM12-O-tetradecanoylphorbol 13-acetate (TPA) at 0.3 uM, measured by ELISA; type: functional
Method in brief: (§3)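 HL-60 cells (2.5 × 10⁵ in 0.5 mL, i.e. 5 × 10⁵/mL), growing exponentially in RPMI1640 + 10% FBS, were exposed to 10 nM TPA or 50 nM OA together with 0.3 μM test compound for 16 h at 37 °C. Secreted TNF-α was quantified by ELISA and expressed as % of inducer-alone production. Each run was done in duplicate or triplicate (mean taken) and repeated at least three times.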

WI-38 [5] = assay: The cytotoxicity of the compounds assessed using human embryonic lung fibroblast WI-38 cells at (83 micro M); type: functional, cell-based; method in brief: as §1
HL-60 [6] = assay: Inhibition of 50 nM okadaic acid induced tumor necrosis factor-alpha production in human leukemia cell line (HL-60) by 0.3 uM.; type: functional; method in brief: as §3
WI-38 [7] = assay: The cytotoxicity of the compounds assessed using human embryonic lung fibroblast WI-38 cells at (136 micro M); type: functional, cell-based; method in brief: as §1
WI-38 [8] = assay: The cytotoxicity of the compounds assessed using human embryonic lung fibroblast WI-38 cells at (20 micro M); type: functional, cell-based; method in brief: as §1
HL-60 [9] = assay: Amount of tumor necrosis factor-alpha produced by human leukemia cell line (HL-60) stimulated with 10 nM12-O-tetradecanoylphorbol 13-acetate (TPA) at 0.3 uM, measured by ELISA.; type: functional; method in brief: as §3
WI-38 [10] = assay: The cytotoxicity assessed using human embryonic lung fibroblast WI-38 cells.; type: functional, cell-based; method in brief: as §1
WI-38 [11] = assay: The cytotoxicity of the compounds assessed using human embryonic lung fibroblast WI-38 cells at (87 micro M); type: functional, cell-based; method in brief: as §1
WI-38 [12] = assay: The cytotoxicity of the compounds assessed using human embryonic lung fibroblast WI-38 cells at (97 micro M); type: functional, cell-based; method in brief: as §1
WI-38 [13] = assay: The cytotoxicity of the compounds assessed using human embryonic lung fibroblast WI-38 cells at (264 micro M); type: functional, cell-based; method in brief: as §1
WI-38 [14] = assay: The cytotoxicity of the compounds assessed using human embryonic lung fibroblast WI-38 cells at (148 micro M); type: functional, cell-based; method in brief: as §1
HL-60 [15] = assay: Amount of tumor necrosis factor-alpha produced by human leukemia cell line (HL-60) stimulated with 50 nM okadaic acid (OA), at 0.3 uM, measured by ELISA.; type: functional; method in brief: as §3
HL-60 [16] = assay: Amount of tumor necrosis factor-alpha produced in human leukemia cell line (HL-60) stimulated with 10 nM12-O-tetradecanoylphorbol 13-acetate (TPA) at 0.3 micro M, measured by ELISA.; type: functional; method in brief: as §3
WI-38 [17] = assay: The cytotoxicity of the compounds assessed using human embryonic lung fibroblast WI-38 cells at (2.3 micro M); type: functional, cell-based; method in brief: as §1
WI-38 [18] = assay: The cytotoxicity of the compounds assessed using human embryonic lung fibroblast WI-38 cells at (39 micro M); type: functional, cell-based; method in brief: as §1
WI-38 [19] = assay: The cytotoxicity of the compounds assessed using human embryonic lung fibroblast WI-38 cells at (40 micro M); type: functional, cell-based; method in brief: as §1
WI-38 [20] = assay: The cytotoxicity of the compounds assessed using human embryonic lung fibroblast WI-38 cells at (8 micro M); type: functional, cell-based; method in brief: as §1

Row | SMILES | IC50 (WI-38 [1]) [µg/mL] | Amount of TNF-alpha (HL-60 [2]) [%] | Amount of TNF-alpha (HL-60 [3]) [%] | further results
1 | Cc1ccccc1N1C(=O)c2ccccc2C1=O | > 100 | 100 | 68 | –
2 | C[C@@H](c1ccccc1)N1C(=O)c2c(F)c(F)c(F)c(F)c2C1=O | – | – | – | Amount of TNF-alpha (HL-60 [4]): 143%; IC50 (WI-38 [5]): 26.8 µg/mL (≈ 82.9 µM); Amount of TNF-alpha (HL-60 [6]): 70%
3 | CCc1cccc(CC)c1N1C(=O)c2ccccc2C1=O | – | 453 | 53 | IC50 (WI-38 [7]): 38 µg/mL (≈ 136 µM)
4 | CCc1cccc(C(C)C)c1N1C(=O)c2ccccc2C1=O | – | 255 | 26 | IC50 (WI-38 [8]): 6 µg/mL (≈ 20.5 µM)
5 | CC(=O)Nc1ccc([C@H](C)N2C(=O)c3c(F)c(F)c(F)c(F)c3C2=O)cc1 | – | – | – | Amount of TNF-alpha (HL-60 [6]): 80%; Amount of TNF-alpha (HL-60 [9]): 268%
6 | CC(C)c1cccc(C(C)C)c1N1C(=O)c2c(Br)c(Br)c(Br)c(Br)c2C1=O | – | 235 | 3 | –
7 | O=C1CCC(N2C(=O)c3ccccc3C2=O)C(=O)N1 (stereo not given) [THALIDOMIDE] | – | 135 | 58 | IC50 (WI-38 [10]): > 100 µg/mL
8 | O=C1c2c(F)c(F)c(F)c(F)c2C(=O)N1[C@@H]1CCc2ccccc21 | – | – | – | Amount of TNF-alpha (HL-60 [4]): 233%; IC50 (WI-38 [11]): 30.3 µg/mL (≈ 90.4 µM); Amount of TNF-alpha (HL-60 [6]): 43%
9 | O=C1c2ccccc2C(=O)N1c1ccccc1-c1ccccc1 | > 100 | 262 | 40 | –
10 | Cc1cccc(C(C)C)c1N1C(=O)c2ccccc2C1=O | – | 234 | 33 | IC50 (WI-38 [12]): 28.1 µg/mL (≈ 101 µM)
11 | CC(C)c1cccc(C(C)C)c1N1C(=O)c2cccc([N+](=O)[O-])c2C1=O | – | 792 | 54 | IC50 (WI-38 [13]): 93.1 µg/mL (≈ 264 µM)
12 | CC(C)c1cccc(C(C)C)c1N1Cc2ccccc2C1=O | – | 214 | 40 | IC50 (WI-38 [14]): 43.1 µg/mL (≈ 147 µM)
13 | CC(C)c1cccc(C(C)C)c1N1C(=O)c2c(F)c(F)c(F)c(F)c2C1=O | – | – | – | Amount of TNF-alpha (HL-60 [15]): 0%; Amount of TNF-alpha (HL-60 [16]): 375%; IC50 (WI-38 [17]): 0.9 µg/mL (≈ 2.37 µM)
14 | CC(C)c1cccc(C(C)C)c1N1C(=O)c2c(Cl)c(Cl)c(Cl)c(Cl)c2C1=O | > 100 | 250 | 19 | –
15 | CC(C)c1cccc(C(C)C)c1N1C(=O)c2cc3ccccc3cc2C1=O | > 100 | 144 | 48 | –
16 | CC(C)c1cccc(C(C)C)c1N1C(=O)c2cccc(O)c2C1=O | > 100 | 239 | 64 | –
17 | Cc1cc(C)cc(N2C(=O)c3ccccc3C2=O)c1 | > 100 | 136 | 89 | –
18 | CC(C)c1cccc(C(C)C)c1N1C(=O)c2ccc(O)cc2C1=O | – | 153 | 7 | IC50 (WI-38 [18]): 12.7 µg/mL (≈ 39.3 µM)
19 | C[C@H](c1ccc(N)cc1)N1C(=O)c2c(F)c(F)c(F)c(F)c2C1=O | – | – | – | Amount of TNF-alpha (HL-60 [4]): 241%; Amount of TNF-alpha (HL-60 [6]): 27%
20 | C[C@H](c1ccccc1)N1C(=O)c2c(F)c(F)c(F)c(F)c2C1=O | – | – | – | IC50 (WI-38 [19]): 12.8 µg/mL (≈ 39.6 µM); Amount of TNF-alpha (HL-60 [4]): 97%; Amount of TNF-alpha (HL-60 [6]): 2%
21 | C[C@@H](c1cccc2ccccc12)N1C(=O)c2c(F)c(F)c(F)c(F)c2C1=O | – | – | – | Amount of TNF-alpha (HL-60 [4]): 101%; IC50 (WI-38 [20]): 2.8 µg/mL (≈ 7.5 µM); Amount of TNF-alpha (HL-60 [6]): 101%
22 | O=C1c2ccccc2C(=O)N1c1ccccc1[N+](=O)[O-] | > 100 | 89 | 53 | –
23 | C/N=C1\c2ccccc2C(=O)N1c1c(C(C)C)cccc1C(C)C | – | 134 | 37 | –
24 | CCCCCc1ccccc1N1C(=O)c2ccccc2C1=O | > 100 | 151 | 35 | –
25 | C[C@@H](c1ccc([N+](=O)[O-])cc1)N1C(=O)c2c(F)c(F)c(F)c(F)c2C1=O | – | – | – | Amount of TNF-alpha (HL-60 [4]): 268%; Amount of TNF-alpha (HL-60 [6]): 32%
